Source: PubChem BioAssay
The list is not random: actives were taken first. Their share in the collection is about 2%.
CaV13 ICDI inh: Primary screen for inhibitors of IQ motif and Ca2+-dependent inactivation inhibitor domain binding in CACNA1D, Förster resonance energy transfer in living cells, …. inhibition, % at 12.3 µM. AID 743397. 340,000 compounds, 0.098% hits. HEK cells, CFP/YFP FRET ICDI-IQ, plate reader, 10 min; percent FRET-ratio fall versus neutral wells;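 active means mean replicate inhibition of at least 30% and at least 1% of replicates passing that level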
CASP6 VEID inh: caspase-6 (human) enzyme inhibition. 350,000 compounds, 0.53% hits. inhibition, % at 12.5 µM. purified caspase-6, Z-VEID-R110 cleavage fluorescence;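 active means mean inhibition across replicates at least about 35%, with every replicate also reaching that limit, limit read from the data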
Target sequence (P55212 24-179 limits assumed): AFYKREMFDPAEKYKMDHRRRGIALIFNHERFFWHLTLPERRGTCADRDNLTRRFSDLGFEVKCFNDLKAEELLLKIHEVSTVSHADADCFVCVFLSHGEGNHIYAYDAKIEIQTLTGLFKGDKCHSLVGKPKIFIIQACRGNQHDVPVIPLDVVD
Target sequence (P55212 194-293 limits assumed): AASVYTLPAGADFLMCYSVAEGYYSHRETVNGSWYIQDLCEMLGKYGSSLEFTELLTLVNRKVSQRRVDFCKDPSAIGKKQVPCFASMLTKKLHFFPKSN
DENV2 CPE: DENV2-induced cell death inhibition. 350,000 compounds, 1.7% hits. DENV2-infected cells, cytopathic effect rescue, plate reader. CPE inhibition, % at 9.99 µM; in the data active means CPE inhibition above about 20%, passing the limit was not always enough; tested in BHK-21 cells
XiGFP reactiv: reactivates the inactive X chromosome in mouse fibroblasts; XiGFP mouse fibroblasts, % GFP-positive cells imaging, 3 d; cells co-treated with 5-aza-dC sensitizer; scaled so ellipticine positive control = 100%; activation, % at 7.58 µM; 360,000 compounds, 0.055% hits;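 active means mean normalized replicate activation at least 10% and every replicate at or above 10%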
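Material: SV40-immortalized XiGFP fibroblast cells, line 68-5-11 | Buffer or medium: DMEM containing 5-aza-dC | Dosing: One concentration, pinned | Times: 3 d treatment, 15 min room-temperature fixation | Controls: Ellipticine 6 µM positive control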
FN deposit inh: fibronectin deposition inhibition; AH1F fibroblasts, Alexa488-fibronectin deposition fluorescence, overnight; AID 743247; 350,000 compounds, 0.086% hits; inhibition, % at 12.6 µM;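 active means mean inhibition across replicates of 30% or more, regardless of how many single replicates reach that level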
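Schedule: 1 h cell adhesion before compound, then overnight fibronectin incubation; test system: AH1F fibroblast monolayer depositing Alexa488-labelled fibronectin into matrix; quantity: 10000 AH1F cells per well; probe or stimulus: fluorescent fibronectin at 24 nM final; signal: fluorescence, ex 485 nm, em 525 nm; evaluation: percent inhibition as loss of matrix-bound fibronectin fluorescence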
Numbers stand for hits; i = inactive; ? = inconclusive; nt = no result given; + = active, no number; ! = not confirmed by another sample.

SMILES | CaV13 ICDI inh | CASP6 VEID inh | DENV2 CPE | XiGFP reactiv | FN deposit inh
Cc1noc(C)c1NC(=O)N(C)C[C@H]1Oc2ccc(NS(=O)(=O)c3c(C)noc3C)cc2C(=O)N([C@H](C)CO)C[C@@H]1C | i | i | 30.5! | i | i
CCOC(=O)c1ccc(NC(=O)c2nc[nH]c2C(=O)NC[C@@H](C)O)cc1 | i | i | i | i | i
O=C(C[C@@H]1C[C@@H]2c3cc(NS(=O)(=O)c4ccc(F)cc4)ccc3O[C@@H]2[C@H](CO)O1)NCCc1ccccc1 | nt | i | 58 | i | nt
COc1ccc(Cl)cc1C(=O)NNC(=O)c1cccc(S(=O)(=O)N(C)C)c1 | i | nt | nt | i | 31
Cc1ccc(S(=O)(=O)NCC[C@@H]2CC[C@@H](NC(=O)c3cccc(F)c3)[C@H](CO)O2)cc1 | nt | i | i | i | nt
COc1ccc(S(=O)(=O)Nc2ccc3c(c2)C(=O)N([C@@H](C)CO)C[C@H](C)[C@H](CN(C)S(=O)(=O)c2ccc(Cl)cc2)OCCCC[C@H](C)O3)cc1 | nt | i | 25.3 | i | i
CCCC#Cc1ccc([C@H]2[C@@H](CO)N3C(=O)CN(S(=O)(=O)c4ccccc4C)C[C@H]23)cc1 | nt | i | i | i | i
CCCC#Cc1ccc2c(c1)O[C@H](CN(C)C(=O)c1ccccc1F)[C@H](C)CN([C@H](C)CO)S2(=O)=O | nt | i | i | i | i
C[C@@H]1CN([C@@H](C)CO)C(=O)c2cc(C3=CCCC3)cnc2O[C@H]1CN(C)C(=O)NC1CCCC1 | nt | i | 31 | i | nt
CC(C)NC(=O)N(C)C[C@H]1Oc2c(NS(=O)(=O)c3ccc(F)cc3)cccc2C(=O)N([C@H](C)CO)C[C@H]1C | nt | i | i | i | i
COC(=O)C1=C[C@@H](C(=O)OC)[C@@H]2C3=C(C(=O)[C@@]2(C)NC(=O)c2ccccc2)[C@H](C)C(C(=O)OC)=C(C(=O)OC)[C@@H]3C1 | i | i | 24 | i | i
CCC(=O)N1[C@H](C(=O)NCCCN(C)C)[C@@H](CO)[C@@H]2Cn3c(ccc(-c4ccccc4F)c3=O)[C@@H]21 | nt | i | i | i | nt
CC(C)(C)[S@@](=O)N1Cc2cc(C(=O)N3CCc4ccccc4C3)nc(-c3cccc(-c4cccnc4)c3)c2[C@H]1CCO | nt | i | i | i | i
COc1cccc(NC(=O)C[C@H]2CC[C@@H]3[C@H](COc4ccc(NC(=O)C5CCOCC5)cc4C(=O)N3C)O2)c1 | nt | i | i | i | i
CN1C(=O)c2cc(NC(=O)c3cccc(F)c3)ccc2OC[C@H]2O[C@@H](CC(=O)Nc3ccccc3)CC[C@H]21 | nt | i | i | i | i
COCC(=O)Nc1ccc2c(c1)C(=O)N(C)[C@@H]1CC[C@@H](CC(=O)NCC(F)(F)F)O[C@@H]1CO2 | nt | i | 81 | i | i
COCC(=O)N1CC[C@@H]2[C@H]1c1cc(-c3cccc(C#N)c3)ccc1N[C@@H]2CO | nt | i | i | i | i
Cc1ccc(S(=O)(=O)Nc2ccc3c(c2)CC(=O)N([C@@H](C)CO)C[C@@H](C)[C@@H](CN(C)C(=O)Nc2ccccc2)O3)cc1 | nt | i | 39 | i | nt
COc1ccccc1N1CCN(C2CCCN(C(=O)c3cccc(-c4ccco4)c3)C2)CC1 (stereo not drawn) | i | i | 44 | i | i
COc1ccc(OC)c(S(=O)(=O)N/N=C\c2c[nH]c3ccccc23)c1 | i | i | 37 | i | i
C(=C\c1ccc(C2[C@@H]3CN(Cc4cocn4)C[C@H]2N3)cc1)/c1ccccc1 (stereo partly drawn) | nt | nt | 30! | i | i
COc1ccc(/C=N/NC(=O)c2cccc(Br)c2)cc1CN1CCOCC1 | i | i | i | i | i
COc1ccc(CNC(=O)C[C@H]2C(=O)N(Cc3ccccc3)C[C@@H]2Cc2ccccc2)cc1 | i | i | 30 | i | i
CC(=O)N(C)C[C@H]1[C@H](c2ccc(-c3ccc(F)cc3)cc2)[C@@H](CO)N1C(C)=O | nt | i | 33 | i | i
COc1ccc(NC(=O)Nc2ccc3c(c2)C(=O)N([C@@H](C)CO)C[C@@H](C)[C@H](CN(C)S(=O)(=O)c2ccc(Cl)cc2)OCCCC[C@@H](C)O3)cc1 | nt | i | 36 | i | i
SMILES | CaV13 ICDI inh | CASP6 VEID inh | DENV2 CPE | XiGFP reactiv | FN deposit inh
Cc1ccc(S(=O)(=O)N(C)C[C@@H]2Oc3ccc(NC(=O)Cn4cnnn4)cc3CC(=O)N([C@@H](C)CO)C[C@@H]2C)cc1 | nt | i | i | i | nt
C[C@H]1CN([C@@H](C)CO)C(=O)Cc2cc(NC(=O)Nc3ccccc3)ccc2O[C@@H]1CN(C)C(=O)Nc1cccc2ccccc12 | nt | i | i | i | nt
COc1cccc(C#Cc2ccc3c(c2)O[C@H](CN(C)C(=O)c2ccccn2)[C@H](C)CN([C@@H](C)CO)S3(=O)=O)c1 | nt | nt | i | i | i
CC(=O)N(C)C[C@@H]1[C@H](c2ccc(-c3ccc(F)cc3)cc2)[C@H](CO)N1C(C)=O | nt | i | i | i | i
CN1C(=O)c2cc(NC(=O)C3CC3)ccc2OC[C@H]2O[C@@H](CC(=O)O)CC[C@@H]21 | nt | 37 | i | i | i
CCCNC(=O)N(C)C[C@H]1Oc2cc(C3=CCCC3)ccc2S(=O)(=O)N([C@H](C)CO)C[C@H]1C | nt | nt | 30 | i | nt
C/C=C(\C)CN1CCC(n2nccc2NC(=O)CCc2ccccc2)CC1 | i | i | 101 | i | i
Cc1cc(NS(=O)(=O)c2ccc(NC(=O)c3ccc([N+](=O)[O-])s3)cc2)nc(C)n1 | i | i | i | i | i
Cc1ccc(S(=O)(=O)N(C)C[C@@H]2Oc3ccc(NC(=O)Cn4cnnn4)cc3C(=O)N([C@@H](C)CO)C[C@@H]2C)cc1 | nt | i | 42.4 | i | nt
Fc1cccc(-c2ccc(C3[C@@H]4CN(Cc5cncnc5)C[C@H]3N4)cc2)c1 (stereo partly drawn) | nt | nt | 28.1! | i | i
COc1ccc(CCN2CC(C(=O)NCCc3ncccc3C)CCC2=O)cc1 (stereo not drawn) | i | i | 33.9 | i | i
C[C@H](CO)N1C[C@H](C)[C@@H](CN(C)C(=O)Nc2ccc(F)cc2)Oc2ncc(C3=CCCC3)cc2C1=O | nt | i | 26.6 | i | i
CN1CCN(C(=O)C[C@H]2CC[C@@H]3[C@@H](COc4ccc(NC(=O)C5CCC5)cc4C(=O)N3C)O2)CC1 | nt | i | 24 | i | i
COc1ccc(CNC(=O)C[C@H]2C(=O)N(Cc3ccc(OC)cc3)C[C@@H]2Cc2ccccc2)cc1 | i | i | i | i | i
FC(F)(F)c1cc(-c2ccccc2)nc(NCc2cccnc2)n1 | i | nt | nt | nt | +
Cc1ccc(S(=O)(=O)N(C)C[C@@H]2Oc3ccc(NC(=O)Cn4cnnn4)cc3CC(=O)N([C@H](C)CO)C[C@@H]2C)cc1 | nt | i | 30.8 | i | nt
COCC(=O)Nc1ccc2c(c1)OC[C@@H](C)N(Cc1ccccc1F)C[C@@H](C)[C@H](OC)CN(C)C2=O | nt | i | i | i | i
O=C(/C=C/c1ccco1)Nc1cccc(C(=O)Nc2ccccc2C(=O)O)c1 | i | 60 | ? | i | i
COc1ccc(NC(=O)CN2CCc3ccccc3C2)cc1S(=O)(=O)N1CCOCC1 | i | i | 51.5 | i | i
NC(=S)NN=Cc1ccc(-c2ccc(S(=O)(=O)Nc3ncccn3)cc2)o1 | i | 37.9 | i | i | i
